Results taken from ChEMBL document CHEMBL1240333, “Surveying polypeptide and protein domain conformation and association with FlAsH and ReAsH” (Nat Chem Biol, 2007).
Where “and” joins values, the source holds several entries; their conditions need not be identical. Equal entries are not always repeated. Calls of active or inactive are those of the source. The calls are words filed in the database; no cut-off is given here. Peptide text beside a SMILES is read from it.

Legend:
[1] = Binding affinity to alpha helix of avian pancreatic polypeptide F24/Y31P mutant by circular dichroism spectroscopy
How it was run: (§1)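 CD spectra recorded at 25 °C in 10 mM sodium phosphate pH 7.0 with no competing dithiols. Protein at 10 μM (aPP, Zip4) or 20 μM (GCN4, Jun); unmodified peptides and their FlAsH complexes. Three wavelength scans at 50 nm min-1 averaged, buffer-only background subtracted.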

[2] = Binding affinity to avian pancreatic polypeptide F24/Y31P mutant
How it was run: (§2)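 Fluorescence titration: 25 nM FlAsH or ReAsH titrated with increasing synthetic peptide or protein domain in 100 mM Tris-HCl pH 7.8 with 3.5 mM TCEP, 1 mM EDT, 1 mM EDTA. Emission read at 530 ± 12.5 nm (FlAsH) or 630 ± 17.5 nm (ReAsH) after reaching equilibrium, tracked over time. Apparent Kd taken from intensity versus concentration. Points are means of ≥3 independent titrations ± s.d.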

[3] = Binding affinity to avian pancreatic polypeptide F24P mutant; how it was run: as §2
HeLa [4] = assay: Binding affinity to eGFP-tagged avian pancreatic polypeptide F24P mutant expressed in human HeLa cells at 500 nM after 10 hrs by FRET assay; type: cell-based
HeLa [5] = assay: Binding affinity to eGFP-tagged avian pancreatic polypeptide F24P mutant expressed in human HeLa cells by flow cytometry; type: cell-based
How it was run: (§3)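 Live HeLa cells transiently expressing eGFP fusions (aPP C-terminal or GCN4 N-terminal to eGFP) or eGFP alone. Stained 30 min with 500 nM ReAsH-EDT2 plus 100 μM EDT in phenol red-free, serum-free DMEM with 2 mM L-glutamine. PBS wash, then 0.75 mM BAL 30 min. Cells trypsinized and run by flow cytometry: eGFP 488 nm laser, 530 ± 15 nm; ReAsH 568 nm laser, 610 ± 10 nm. Mean ReAsH intensity plotted per log unit of eGFP.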

HeLa [6] = assay: Binding affinity to eGFP-tagged avian pancreatic polypeptide F24P mutant expressed in human HeLa cells at 100 uM after 30 mins by FRET assay; type: cell-based
[7] = Binding affinity to alpha helix of avian pancreatic polypeptide F24P mutant by circular dichroism spectroscopy; how it was run: as §1
HeLa [8] = assay: Binding affinity to eGFP-tagged avian pancreatic polypeptide expressed in human HeLa cells at 100 uM after 30 mins by FRET assay; type: cell-based
[9] = Binding affinity to alpha helix of avian pancreatic polypeptide by circular dichroism spectroscopy; how it was run: as §1
[10] = Binding affinity to avian pancreatic polypeptide containing bipartite tetracysteine motif at 25 nM; how it was run: as §2
HeLa [11] = assay: Binding affinity to eGFP-tagged avian pancreatic polypeptide expressed in human HeLa cells at 500 nM after 10 hrs by FRET assay; type: cell-based
HeLa [12] = assay: Binding affinity to eGFP-tagged avian pancreatic polypeptide expressed in human HeLa cells by flow cytometry; type: cell-based; how it was run: as §3
[13] = Binding affinity to avian pancreatic polypeptide containing bipartite tetracysteine motif; how it was run: as §2
[14] = Binding affinity to avian pancreatic polypeptide containing bipartite tetracysteine motif at 100 nM; conditions: filed as agonist
[15] = Binding affinity to c-Jun L20P mutant at 25 degC by circular dichroism spectroscopy
[16] = Binding affinity to c-Jun homodimer L20P mutant containing bipartite tetracysteine motif; how it was run: as §2
[17] = Binding affinity to tryptophan Zip4 polypeptide containing bipartite tetracysteine motif at 25 nM; how it was run: as §2
[18] = Binding affinity to tryptophan Zip4 polypeptide containing bipartite tetracysteine motif at 100 nM
[19] = Binding affinity to beta sheet structure of tryptophan Zip4 polypeptide by circular dichroism spectroscopy; how it was run: as §1
[20] = Binding affinity to tryptophan Zip4 polypeptide containing bipartite tetracysteine motif; how it was run: as §2
[21] = Binding affinity to tryptophan Zip4 polypeptide W916A mutant containing bipartite tetracysteine motif; how it was run: as §2
[22] = Binding affinity to beta sheet of tryptophan Zip4 polypeptide W916A mutant by circular dichroism spectroscopy; how it was run: as §1

## CC[C@H](C)[C@H](NC(=O)[C@H](CC(C)C)NC(=O)[C@H](CC(=O)O)NC(=O)[C@H](CCC(=O)O)NC(=O)[C@@H](NC(=O)[C@@H]1CCCN1C(=O)[C@H](C)NC(=O)[C@H](CC(=O)O)NC(=O)[C@H](CC(=O)O)NC(=O)CNC(=O)[C@@H]1CCCN1C(=O)[C@H](Cc1ccc(O)cc1)NC(=O)[C@@H](NC(=O)[C@@H]1CCCN1C(=O)[C@H](CCC(N)=O)NC(=O)[C@H](CO)NC(=O)[C@@H]1CCCN1C(=O)[C@H](CS)NC(=O)[C@H](CS)NC(=O)[C@H](CC(N)=O)NC(=O)[C@H](CC(C)C)NC(=O)[C@H](Cc1ccccc1)NC(C)=O)[C@H](C)O)C(C)C)C(=O)N[C@@H](CCCNC(=N)N)C(=O)N1CCC[C@H]1C(=O)N[C@@H](Cc1ccc(O)cc1)C(=O)N[C@@H](CC(=O)O)C(=O)N[C@@H](CC(N)=O)C(=O)N[C@@H](CC(C)C)C(=O)N[C@@H](CCC(N)=O)C(=O)N[C@@H](CCC(N)=O)C(=O)N1CCC[C@H]1C(=O)N[C@@H](CC(C)C)C(=O)N[C@@H](CC(N)=O)C(=O)N[C@H](C(=O)N[C@@H](CS)C(=O)N[C@@H](CS)C(=O)N[C@@H](CCSC)C(=O)N[C@@H](CCC(=O)O)C(=O)N1CCC[C@H]1C(N)=O)C(C)C
[1]
  Activity: inactive
[2]
  Kapp: 65 µM and 72 µM

## CC[C@H](C)[C@H](NC(=O)[C@H](CC(C)C)NC(=O)[C@H](CC(=O)O)NC(=O)[C@H](CCC(=O)O)NC(=O)[C@@H](NC(=O)[C@@H]1CCCN1C(=O)[C@H](C)NC(=O)[C@H](CC(=O)O)NC(=O)[C@H](CC(=O)O)NC(=O)CNC(=O)[C@@H]1CCCN1C(=O)[C@H](Cc1ccc(O)cc1)NC(=O)[C@@H](NC(=O)[C@@H]1CCCN1C(=O)[C@H](CCC(N)=O)NC(=O)[C@H](CO)NC(=O)[C@@H]1CCCN1C(=O)[C@H](CS)NC(=O)[C@H](CS)NC(=O)[C@H](CC(N)=O)NC(=O)[C@H](CC(C)C)NC(=O)[C@H](Cc1ccccc1)NC(C)=O)[C@H](C)O)C(C)C)C(=O)N[C@@H](CCCNC(=N)N)C(=O)N1CCC[C@H]1C(=O)N[C@@H](Cc1ccc(O)cc1)C(=O)N[C@@H](CC(=O)O)C(=O)N[C@@H](CC(N)=O)C(=O)N[C@@H](CC(C)C)C(=O)N[C@@H](CCC(N)=O)C(=O)N[C@@H](CCC(N)=O)C(=O)N[C@@H](Cc1ccc(O)cc1)C(=O)N[C@@H](CC(C)C)C(=O)N[C@@H](CC(N)=O)C(=O)N[C@H](C(=O)N[C@@H](CS)C(=O)N[C@@H](CS)C(=O)N[C@@H](CCSC)C(=O)N[C@@H](CCC(=O)O)C(=O)N1CCC[C@H]1C(N)=O)C(C)C
[3]
  Kapp: 27 µM and 22 µM
HeLa [4]
  Activity: inactive
HeLa [5]
  Activity: Active
HeLa [6]
  Activity: Active
[7]
  Activity: inactive

## CC[C@H](C)[C@H](NC(=O)[C@H](CC(C)C)NC(=O)[C@H](CC(=O)O)NC(=O)[C@H](CCC(=O)O)NC(=O)[C@@H](NC(=O)[C@@H]1CCCN1C(=O)[C@H](C)NC(=O)[C@H](CC(=O)O)NC(=O)[C@H](CC(=O)O)NC(=O)CNC(=O)[C@@H]1CCCN1C(=O)[C@H](Cc1ccc(O)cc1)NC(=O)[C@@H](NC(=O)[C@@H]1CCCN1C(=O)[C@H](CCC(N)=O)NC(=O)[C@H](CO)NC(=O)[C@@H]1CCCN1C(=O)[C@H](CS)NC(=O)[C@H](CS)NC(=O)[C@H](CC(N)=O)NC(=O)[C@H](CC(C)C)NC(=O)[C@H](Cc1ccccc1)NC(C)=O)[C@H](C)O)C(C)C)C(=O)N[C@@H](CCCNC(=N)N)C(=O)N[C@@H](Cc1ccccc1)C(=O)N[C@@H](Cc1ccc(O)cc1)C(=O)N[C@@H](CC(=O)O)C(=O)N[C@@H](CC(N)=O)C(=O)N[C@@H](CC(C)C)C(=O)N[C@@H](CCC(N)=O)C(=O)N[C@@H](CCC(N)=O)C(=O)N[C@@H](Cc1ccc(O)cc1)C(=O)N[C@@H](CC(C)C)C(=O)N[C@@H](CC(N)=O)C(=O)N[C@H](C(=O)N[C@@H](CS)C(=O)N[C@@H](CS)C(=O)N[C@@H](CCSC)C(=O)N[C@@H](CCC(=O)O)C(=O)N1CCC[C@H]1C(N)=O)C(C)C
HeLa [8]
  Activity: Active
[9]
  Activity: inactive
[10]
  Activity: Active
HeLa [11]
  Activity: Active
HeLa [12]
  Activity: Active
[13]
  Kapp: 5.8 µM and 3.4 µM
[14]
  Activity: Agonist

## CC[C@H](C)[C@H](NC(=O)[C@H](CCCNC(=N)N)NC(=O)[C@H](Cc1c[nH]c2ccccc12)NC(C)=O)C(=O)N[C@@H](C)C(=O)N[C@@H](CCCNC(=N)N)C(=O)N[C@@H](CC(C)C)C(=O)N[C@@H](CCC(=O)O)C(=O)N[C@@H](CCC(=O)O)C(=O)N[C@@H](CCCCN)C(=O)N[C@H](C(=O)N[C@@H](CCCCN)C(=O)N[C@H](C(=O)N[C@@H](CC(C)C)C(=O)N[C@@H](CCCCN)C(=O)N[C@@H](C)C(=O)N[C@@H](CCC(N)=O)C(=O)N[C@@H](CC(N)=O)C(=O)N[C@@H](CO)C(=O)N[C@@H](CCC(=O)O)C(=O)N1CCC[C@H]1C(=O)N[C@@H](C)C(=O)N[C@@H](CO)C(=O)N[C@H](C(=O)N[C@@H](C)C(=O)N[C@@H](CC(N)=O)C(=O)N[C@@H](CCSC)C(=O)N[C@@H](CC(C)C)C(=O)N[C@@H](CCCNC(=N)N)C(=O)N[C@@H](CCC(=O)O)C(=O)N[C@@H](CCC(N)=O)C(=O)N[C@H](C(=O)N[C@@H](C)C(=O)N[C@@H](CCC(N)=O)C(=O)N[C@@H](CC(C)C)C(=O)N[C@@H](CCCCN)C(=O)N[C@@H](CCC(N)=O)C(=O)N[C@@H](CCCCN)C(=O)N[C@H](C(=O)N[C@@H](CS)C(=O)N[C@@H](CS)C(N)=O)C(C)C)C(C)C)[C@@H](C)O)[C@@H](C)O)C(C)C (Ac-WRIARLEEKVKTLKAQNSEPASTANMLREQVAQLKQKVCC-NH2)
[15]
  Activity: inactive
[16]
  Kapp: > 111 µM

## CSCC[C@H](NC(=O)[C@H](CS)NC(=O)[C@H](CS)NC(=O)[C@@H](NC(=O)[C@H](Cc1c[nH]c2ccccc12)NC(=O)[C@@H](NC(=O)[C@H](Cc1c[nH]c2ccccc12)NC(=O)[C@@H](NC(=O)[C@H](CCCCN)NC(=O)[C@@H](NC(=O)[C@H](C)NC(=O)[C@H](CC(=O)O)NC(=O)[C@H](CC(=O)O)NC(=O)[C@H](Cc1c[nH]c2ccccc12)NC(=O)[C@@H](NC(=O)[C@H](Cc1c[nH]c2ccccc12)NC(=O)[C@H](CCC(=O)O)NC(=O)[C@H](CS)NC(=O)[C@H](CS)NC(=O)[C@H](CC(N)=O)NC(=O)[C@H](CC(C)C)NC(=O)[C@H](Cc1ccccc1)NC(C)=O)[C@@H](C)O)[C@@H](C)O)[C@@H](C)O)[C@@H](C)O)[C@@H](C)O)C(=O)N[C@@H](CCC(=O)O)C(=O)N1CCC[C@H]1C(N)=O (Ac-FLNCCEWTWDDATKTWTWTCCMEP-NH2)
[17]
  Activity: Active
[18]
  Activity: Active
[19]
  Activity: inactive
[20]
  Kapp: 0.62 µM and 0.38 µM

## CSCC[C@H](NC(=O)[C@H](CS)NC(=O)[C@H](CS)NC(=O)[C@@H](NC(=O)[C@H](Cc1c[nH]c2ccccc12)NC(=O)[C@@H](NC(=O)[C@H](C)NC(=O)[C@@H](NC(=O)[C@H](CCCCN)NC(=O)[C@@H](NC(=O)[C@H](C)NC(=O)[C@H](CC(=O)O)NC(=O)[C@H](CC(=O)O)NC(=O)[C@H](C)NC(=O)[C@@H](NC(=O)[C@H](Cc1c[nH]c2ccccc12)NC(=O)[C@H](CCC(=O)O)NC(=O)[C@H](CS)NC(=O)[C@H](CS)NC(=O)[C@H](CC(N)=O)NC(=O)[C@H](CC(C)C)NC(=O)[C@H](Cc1ccccc1)NC(C)=O)[C@@H](C)O)[C@@H](C)O)[C@@H](C)O)[C@@H](C)O)[C@@H](C)O)C(=O)N[C@@H](CCC(=O)O)C(=O)N1CCC[C@H]1C(N)=O (Ac-FLNCCEWTADDATKTATWTCCMEP-NH2)
[21]
  Kapp: 38 µM and 13 µM
[22]
  Activity: inactive
